Usually bioavailability stands for the share of a dose that reaches the circulation, judged against a reference dose that is usually intravenous. Lower therefore signals little systemic uptake. As usually defined, the pKi is the Ki on a negative log10 scale, so that one unit is a factor of ten. By ED50 is commonly meant the midpoint of the dose-response relation. The half-life is the time needed for the level to fall by half in the phase considered. A higher half-life goes with slow loss. As usually defined, the Vd is a proportionality between amount in the body and measured concentration, not a real space. Low values mean confinement near the circulation, high ones extensive tissue distribution. The term clearance denotes the volume of plasma or blood freed of the substance per unit of time. Low values mean a low capacity for elimination, high ones a high capacity for elimination. A word on the Ki: it is a dissociation constant, usually derived from enzyme kinetics or from competition with a known ligand. The solubility is the dissolved amount per volume that the medium holds.

The record followed here is ChEMBL document CHEMBL1806366, “Synthesis and structure-activity relationship of new 1,5-dialkyl-1,5-benzodiazepines as cholecystokinin-2 receptor antagonists” (Bioorg Med Chem, 2011).

Data set [1] is described as follows: Oral bioavailability in dog administered as methocel suspension. Format: ADME, organism-based, Canis lupus familiaris. The following applies: in vivo.
Data set [2] has as its system Mus musculus. Kind of data set: Anxiolytic activity in po dosed mouse assessed as duration of action of the compound measured after 60 mins post dose by black/white box test. In kind it is functional. In short, it runs like this: (§1)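 Mice dosed orally 60 min before testing, then placed in the centre of the illuminated white compartment of a two-part black/white box. Time spent exploring the white and black sides recorded; longer time in the white side read as anxiolytic effect. Model used for both potency and duration of action.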

Data set [3] in a line: Displacement of [3H]CCK8 from guinea pig brain CCK2 receptor by liquid scintillation counting. The arrangement: species or system Cavia porcellus. The procedure, abridged:
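Guinea pig brain membranes incubated at 25 °C with [³H]-CCK8s at 0.2 nM; nonspecific binding defined with L-365,260. Bound and free ligand separated by filtration over GF/C filters, then counted by liquid scintillation. Ki calculated using Bmax and KD from separate saturation binding isotherms.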
For orientation: Loss of bound radioactivity is the signal in a displacement assay; it reports binding, not function.

Data set [4] deals with Mus musculus. The data set can be described thus: Anxiolytic activity in po dosed mouse measured after 60 mins post dose by black/white box test. Format: functional. The procedure, abridged: as §1
A short description of data set [5]: Half life in dog administered as methocel suspension. Format: ADME, organism-based, Canis lupus familiaris. The following applies: in vivo.
The nature of data set [6]: (§2) Volume of distribution in rat administered as methocel suspension. The following applies: in vivo. In kind it is ADME, organism-based.
Data set [7] is described as follows: Selectivity ratio of pKi for guinea pig brain CCK2 receptor to pKi for rat pancreas CCK1. In short, it runs like this: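 Radioligand displacement binding to guinea pig brain membranes (CCK2, incubated at 25 °C) and rat pancreas membranes (CCK1, incubated at 37 °C) with 0.2 nM [³H]-CCK8s. Non-specific binding was defined with L-365,260 (CCK2) or L-364,718 (CCK1). Bound ligand was separated by GF/C filtration and counted by liquid scintillation. Ki values were derived for each subtype, with KD and Bmax taken from separate saturation isotherms.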

The nature of data set [8]: Volume of distribution in dog administered as methocel suspension. In kind it is ADME, organism-based, Canis lupus familiaris. As to conditions: in vivo.
Data set [9] is described as follows: Clearance in dog administered as methocel suspension. In kind it is ADME, organism-based, Canis lupus familiaris. The following applies: in vivo.
Data set [10] can be described thus: Half life in rat administered as methocel suspension. Format: ADME, organism-based. As to conditions: in vivo.
The target of data set [11] is T1, Cholecystokinin receptor type A (Rattus norvegicus, UniProt P30551).
T1 sequence (P30551 whole entry): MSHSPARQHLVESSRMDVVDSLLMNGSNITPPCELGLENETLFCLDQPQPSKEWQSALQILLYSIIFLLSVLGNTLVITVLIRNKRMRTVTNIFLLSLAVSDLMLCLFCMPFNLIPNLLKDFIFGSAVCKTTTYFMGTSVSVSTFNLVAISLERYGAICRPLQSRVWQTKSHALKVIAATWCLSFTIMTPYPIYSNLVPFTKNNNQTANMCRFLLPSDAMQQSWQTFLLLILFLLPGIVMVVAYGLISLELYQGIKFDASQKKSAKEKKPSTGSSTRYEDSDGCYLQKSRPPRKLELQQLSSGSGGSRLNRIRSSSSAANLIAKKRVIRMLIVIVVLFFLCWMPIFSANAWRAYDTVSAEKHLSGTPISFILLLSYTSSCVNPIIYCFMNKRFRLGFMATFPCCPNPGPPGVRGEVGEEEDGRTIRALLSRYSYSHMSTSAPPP
Kind of data set: Displacement of [3H]CCK8 from rat pancreas CCK1 receptor at by liquid scintillation counting. The procedure, abridged: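 Rat pancreas membranes incubated at 37 °C with [³H]-CCK8s at 0.2 nM; nonspecific binding defined with L-364,718. Bound and free ligand separated by filtration over GF/C filters, then counted by liquid scintillation. Ki calculated using Bmax and KD from separate saturation binding isotherms.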

The nature of data set [12]: (§3) Oral bioavailability in rat administered as methocel suspension. In kind it is ADME, organism-based. The following applies: in vivo.
Data set [13] is described as follows: Clearance in rat administered as methocel suspension. As to conditions: in vivo. Format: ADME, organism-based.
Data set [14] in a line: Solubility of the compound at pH 2.4. In kind it is physicochemical. The following applies: buffer.
The test system of data set [15] is Rattus norvegicus. Described as §2. In kind it is ADME, organism-based. The following applies: in vivo.
The test system of data set [16] is Rattus norvegicus. The description is as §3. In kind it is ADME, organism-based. As to conditions: in vivo.
For data set [17], the system named is Mus musculus. The data set can be described thus: Anxiolytic activity in mouse up to 300 ug/kg, po measured after 60 mins post dose by black/white box test. In kind it is functional, organism-based. The procedure, abridged: as §1
Setting [18] is: Mus musculus, po, 1 h, read-out: ED50.

Converted amounts (≈) assume the structure as drawn. The source made the active and inactive calls.

As to `CC(C)CCN1C(=O)C(NC(=O)Nc2ccccc2)C(=O)N(CCN2CCOCC2)c2ccccc21` (racemic), the results for the bioavailability in data set [1] and in [12] were 36% and 18%, respectively. In addition, the Time in the data set on Mus musculus [2] was 2 h. Further, in data set [3], the pKi was found to be 8.54. The ED50 in the data set on Mus musculus [4] (setting [18]) was 0.011 µg/kg. In addition, the results for the half-life in [5] and in data set [10] were 0.9 h and 0.38 h, respectively. Further, the distribution volume (Vd) in data set [6] turned out to be 1.1 L/kg; in data set [8], 1 L/kg. Also, in [7], the Ki selectivity ratio (CCK1 Ki / CCK2 Ki) was 234. For the same compound, the values for the clearance in data set [9] and in [13] were 14 mL/min and 34 mL/min, respectively. Also, the inhibitory constant (Ki) in data set [11] was 0.676 µM. In data set [14] (read-out: solubility), the solubility was 450 µg/mL (≈ 912 µM).

Turning to `CC(C)CCN1C(=O)C(NC(=O)Nc2ccccc2)C(=O)N(CCN(C)C)c2ccccc21` (racemic), the bioavailability stood at 40% in data set [1] and 20% in data set [12]. Moreover, in the data set on Mus musculus [2], the Time was found to be 2 h. The pKi in data set [3] is recorded as 8.36. Further, the median effective dose (ED50) in the data set on Mus musculus [4] (setting [18]) was 0.041 µg/kg. The half-life in data set [5] was 1.3 h; in data set [10], 1 h. The Vd in data set [6] came out at 3.1 L/kg; in data set [8] it was 2.5 L/kg. Further, the Ki selectivity ratio (CCK1 Ki / CCK2 Ki) in data set [7] is 759. The clearance amounted to 23 mL/min in data set [9] and 37 mL/min in [13]. In [11], this compound had an inhibition constant Ki of 3.31 µM. For the same compound, in data set [14] (read-out: solubility), the solubility was 850 µg/mL (≈ 1880 µM).

Consider `O=C(Nc1ccccc1)NC1C(=O)N(CCN2CCOCC2)c2ccccc2N(CC23CC4CC(CC(C4)C2)C3)C1=O` (single isomer, unassigned; (-)), for which the Time in the data set with Mus musculus [2] worked out at 4 h. Moreover, the pKi in [3] was determined as 9.64. Further, the median effective dose (ED50) in the data set on Mus musculus [4] (setting [18]) was 0.002 µg/kg. In the data set with Rattus norvegicus [15], the Vd worked out at 1.1 L/kg. In addition, the Ki in [11] was 2.04 µM. In the data set on Rattus norvegicus [16], this compound registered an F of 10%. Besides, the solubility in data set [14] (read-out: solubility) turned out to be 230 µg/mL (≈ 402 µM).

As to `CN(C)CCN1C(=O)C(NC(=O)Nc2ccccc2)C(=O)N(CC23CC4CC(CC(C4)C2)C3)c2ccccc21` (racemic), the Time with Mus musculus [2] amounted to 4 h. The same compound registered a pKi in data set [3] of 9. Moreover, the ED50 in the data set with Mus musculus [4] (setting [18]) amounted to 0.004 µg/kg. In [6], this compound came in with a Vd of 2.7 L/kg. In data set [7], the Ki selectivity ratio (CCK1 Ki / CCK2 Ki) came out at 3240. Further, the half-life in [10] was 1.1 h. The Ki in data set [11] is 3.24 µM. In addition, the bioavailability in [12] is 5%. This compound also registered a clearance in data set [13] of 28 mL/min. The solubility in data set [14] (read-out: solubility) turned out to be 850 µg/mL (≈ 1600 µM).

Regarding `CC(C)CCN1C(=O)C(NC(=O)Nc2ccc(O)cc2)C(=O)N(CCN2CCOCC2)c2ccccc21` (racemic), in data set [3], the pKi was determined as 8.13. Moreover, the Ki selectivity ratio (CCK1 Ki / CCK2 Ki) in data set [7] is 1120. Also, the Ki in data set [11] was 8.32 µM. For the same compound, the outcome in the data set with Mus musculus [17] was inactive. Moreover, the solubility in data set [14] (read-out: solubility) amounted to 450 µg/mL (≈ 883 µM).

On to `O=C(Nc1ccccc1)N[C@@H]1C(=O)N(CC23CC4CC(CC(C4)C2)C3)c2ccccc2N(c2ccccc2)C1=O`, for which the ED50 with Mus musculus [4] (setting [18]) was found to be 0.05 µg/kg.

Consider `O=C(Nc1ccccc1)NC1C(=O)N(CCN2CCOCC2)c2cc(F)ccc2N(CC23CC4CC(CC(C4)C2)C3)C1=O` (single isomer, unassigned; (-)), for which the Time with Mus musculus [2] came out at 4 h. In [3], this compound gave a pKi of 8.52. Also, in the data set on Mus musculus [4] (setting [18]), the ED50 is 0.08 µg/kg. In addition, the Vd in data set [6] was found to be 2.2 L/kg. Also, in data set [10], the half-life was 1.1 h. In [11], this compound showed a Ki of 3.09 µM. In data set [12], this compound came in with a bioavailability of 5%. This compound also returned a clearance in [13] of 23 mL/min. In data set [14] (read-out: solubility), the solubility worked out at 360 µg/mL (≈ 610 µM).

In data set [3], `CCN(CC)CCN1C(=O)C(NC(=O)Nc2ccccc2)C(=O)N(CCC(C)C)c2ccccc21` (racemic) came in with a pKi of 8.8. In addition, the ED50 in the data set with Mus musculus [4] (setting [18]) stood at 0.0006 µg/kg. Also, in data set [7], the Ki selectivity ratio (CCK1 Ki / CCK2 Ki) is 2570. In data set [11], affinity was put at a Ki of 4.07 µM.

Regarding `O=C(Nc1ccccc1)NC1C(=O)N(CCN2CCOCC2)c2ccccc2N(CC23CC4CC(CC(C4)C2)C3)C1=O` (racemic), the bioavailability was 9% in [1] and 13% in [12]. This compound yielded a pKi in [3] of 9.24. This compound also came in with an ED50 in the data set on Mus musculus [4] of 0.001 µg/kg. Besides, the half-life is 1.6 h in data set [5] and 1.1 h in data set [10]. The Vd in data set [6] worked out at 1 L/kg; in data set [8], 4.8 L/kg. The clearance was 34 mL/min in [9] and 12 mL/min in data set [13]. The Ki in data set [11] is 2.04 µM. Further, the solubility in data set [14] is 230 µg/mL (≈ 402 µM).
